ChEMBL document CHEMBL1122777, “Effect of tellurium position on the myocardial uptake of radioiodinated 18-iodotellura-17-octadecenoic acid analogues” (1984)

What was measured:
Rattus norvegicus [1] = assay: Heart uptake after 5 min was determined in female Fischer rats after [125I]-labeled compound complexed with bovine serum albumin was injected intravenously; assay type: functional
How it was run: (§1)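 Female Fischer 344 rats (fed ad libitum) under ether anaesthesia received the ¹²⁵I fatty acid in a lateral tail vein. Dose was ~3.8–4.8 μCi per rat (sp act ~125–240 mCi/mmol), given in 0.5 mL 6% bovine albumin (final ethanol 10%) after filtration. Four rats per time point were used. Tissue radioactivity is % injected dose/g, mean with range, calculated against standards of the injected solution.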

[2] = Ratio of heart to kidneys uptake after 120 min was determined in female Fischer rats after [125I]-labeled compound complexed with bovine serum albumin was injected intravenously; assay type: functional, Heart/Kidney
How it was run: (§2)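 Female Fischer 344 rats (food and water ad libitum) given the 125I-labelled fatty acid in 6% bovine albumin with 10% final ethanol, filtered, 0.5 mL into a lateral tail vein under ether anaesthesia. Four rats per time point. Tissue activity expressed as % injected dose/g against assayed injectate standards. Mean heart/tissue ratios were calculated from mean %ID/g values.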

[3] = Ratio of heart to lungs uptake after 5 min was determined in female Fischer rats after [125I]-labeled compound complexed with bovine serum albumin was injected intravenously; assay type: functional; how it was run: as §2
Rattus norvegicus [4] = assay: Heart uptake after 120 min was determined in female Fischer rats after [125I]-labeled compound complexed with bovine serum albumin was injected intravenously; assay type: functional; how it was run: as §1
[5] = Ratio of heart to lungs uptake after 60 min was determined in female Fischer rats after [125I]-labeled compound complexed with bovine serum albumin was injected intravenously; assay type: functional; how it was run: as §2
[6] = Ratio of heart to kidneys uptake after 30 min was determined in female Fischer rats after [125I]-labeled compound complexed with bovine serum albumin was injected intravenously; assay type: functional, Heart/Kidney; how it was run: as §2
[7] = Ratio of heart to blood uptake after 30 min was determined in female Fischer rats after [125I]-labeled compound complexed with bovine serum albumin was injected intravenously; assay type: functional; how it was run: as §2
[8] = Ratio of heart to kidneys uptake after 240 min was determined in female Fischer rats after [125I]-labeled compound complexed with bovine serum albumin was injected intravenously; assay type: functional, Heart/Kidney; how it was run: as §2
[9] = Ratio of heart to liver uptake after 5 min was determined in female Fischer rats after [125I]-labeled compound complexed with bovine serum albumin was injected intravenously; assay type: functional; how it was run: as §2
[10] = Ratio of heart to blood uptake after 240 min was determined in female Fischer rats after [125I]-labeled compound complexed with bovine serum albumin was injected intravenously; assay type: functional; how it was run: as §2
[11] = Ratio of heart to lungs uptake after 30 min was determined in female Fischer rats after [125I]-labeled compound complexed with bovine serum albumin was injected intravenously; assay type: functional; how it was run: as §2
Rattus norvegicus [12] = assay: Heart uptake after 60 min was determined in female Fischer rats after [125I]-labeled compound complexed with bovine serum albumin was injected intravenously; assay type: functional; how it was run: as §1
[13] = Ratio of heart to kidneys uptake after 60 min was determined in female Fischer rats after [125I]-labeled compound complexed with bovine serum albumin was injected intravenously; assay type: functional, Heart/Kidney; how it was run: as §2
[14] = Ratio of heart to lungs uptake after 120 min was determined in female Fischer rats after [125I]-labeled compound complexed with bovine serum albumin was injected intravenously; assay type: functional; how it was run: as §2
[15] = Ratio of heart to liver uptake after 240 min was determined in female Fischer rats after [125I]-labeled compound complexed with bovine serum albumin was injected intravenously; assay type: functional; how it was run: as §2
[16] = Ratio of heart to blood uptake after 5 min was determined in female Fischer rats after [125I]-labeled compound complexed with bovine serum albumin was injected intravenously; assay type: functional; how it was run: as §2
[17] = Ratio of heart to lungs uptake after 240 min was determined in female Fischer rats after [125I]-labeled compound complexed with bovine serum albumin was injected intravenously; assay type: functional; how it was run: as §2
[18] = Ratio of heart to liver uptake after 120 min was determined in female Fischer rats after [125I]-labeled compound complexed with bovine serum albumin was injected intravenously; assay type: functional; how it was run: as §2
[19] = Ratio of heart to blood uptake after 60 min was determined in female Fischer rats after [125I]-labeled compound complexed with bovine serum albumin was injected intravenously; assay type: functional; how it was run: as §2
[20] = Ratio of heart to blood uptake after 120 min was determined in female Fischer rats after [125I]-labeled compound complexed with bovine serum albumin was injected intravenously; assay type: functional; how it was run: as §2
Rattus norvegicus [21] = assay: Heart uptake after 30 min was determined in female Fischer rats after [125I]-labeled compound complexed with bovine serum albumin was injected intravenously; assay type: functional; how it was run: as §1
[22] = Ratio of heart to liver uptake after 60 min was determined in female Fischer rats after [125I]-labeled compound complexed with bovine serum albumin was injected intravenously; assay type: functional; how it was run: as §2
Rattus norvegicus [23] = assay: Heart uptake after 240 min was determined in female Fischer rats after [125I]-labeled compound complexed with bovine serum albumin was injected intravenously; assay type: functional; how it was run: as §1
[24] = Ratio of heart to liver uptake after 30 min was determined in female Fischer rats after [125I]-labeled compound complexed with bovine serum albumin was injected intravenously; assay type: functional; how it was run: as §2
[25] = Ratio of heart to kidneys uptake after 5 min was determined in female Fischer rats after [125I]-labeled compound complexed with bovine serum albumin was injected intravenously; assay type: functional, Heart/Kidney; how it was run: as §2
Rattus norvegicus [26] = assay: Blood uptake after 4 hr was determined in female Fischer rats after [125I]-labeled compound complexed with bovine serum albumin was injected intravenously; assay type: functional; how it was run: as §1
Rattus norvegicus [27] = assay: Uptake in lungs after 1 day was determined in female Fischer rats after [125I]-labeled compound complexed with bovine serum albumin was injected intravenously; assay type: functional
How it was run: (§3)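 Female Fischer 344 rats with free access to food and water. The 125I-labelled fatty acid (~3.8–4.8 μCi; sp act. ~125–240 mCi/mmol) was complexed with 6% bovine serum albumin (10% final ethanol), filtered, and 0.5 mL was injected via a lateral tail vein under ether anaesthesia. Four rats per time point. Values are mean % injected dose/g, calculated against injectate standards. Thyroid weight was taken as 7.5 mg/100 g body weight.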

Rattus norvegicus [28] = assay: Uptake in lungs after 4 hr was determined in female Fischer rats after [125I]-labeled compound complexed with bovine serum albumin was injected intravenously; assay type: functional; how it was run: as §3
Rattus norvegicus [29] = assay: Liver uptake after 60 min was determined in female Fischer rats after [125I]-labeled compound complexed with bovine serum albumin was injected intravenously; assay type: functional; how it was run: as §1
Rattus norvegicus [30] = assay: Kidney uptake after 5 min was determined in female Fischer rats after [125I]-labeled compound complexed with bovine serum albumin was injected intravenously; assay type: functional; how it was run: as §1
Rattus norvegicus [31] = assay: Uptake in lungs after 60 min was determined in female Fischer rats after [125I]-labeled compound complexed with bovine serum albumin was injected intravenously; assay type: functional; how it was run: as §3
Rattus norvegicus [32] = assay: Heart uptake after 4 hr was determined in female Fischer rats after [125I]-labeled compound complexed with bovine serum albumin was injected intravenously; assay type: functional; how it was run: as §1
Rattus norvegicus [33] = assay: Blood uptake after 1d was determined in female Fischer rats after [125I]-labeled compound complexed with bovine serum albumin was injected intravenously; assay type: functional; how it was run: as §1
Rattus norvegicus [34] = assay: Uptake in lungs after 30 min was determined in female Fischer rats after [125I]-labeled compound complexed with bovine serum albumin was injected intravenously; assay type: functional; how it was run: as §3
Rattus norvegicus [35] = assay: Liver uptake after 5 min was determined in female Fischer rats after [125I]-labeled compound complexed with bovine serum albumin was injected intravenously; assay type: functional; how it was run: as §1
Rattus norvegicus [36] = assay: Blood uptake after 30 min was determined in female Fischer rats after [125I]-labeled compound complexed with bovine serum albumin was injected intravenously; assay type: functional; how it was run: as §1
Rattus norvegicus [37] = assay: Thyroid uptake after 5 min was determined in female Fischer rats after [125I]-labeled compound complexed with bovine serum albumin was injected intravenously; assay type: functional; how it was run: as §3
Rattus norvegicus [38] = assay: Heart uptake after 1d was determined in female Fischer rats after [125I]-labeled compound complexed with bovine serum albumin was injected intravenously; assay type: functional; how it was run: as §1
Rattus norvegicus [39] = assay: Blood uptake after 5 min was determined in female Fischer rats after [125I]-labeled compound complexed with bovine serum albumin was injected intravenously; assay type: functional; how it was run: as §1
Rattus norvegicus [40] = assay: Liver uptake after 4 hr was determined in female Fischer rats after [125I]-labeled compound complexed with bovine serum albumin was injected intravenously; assay type: functional; how it was run: as §1
Rattus norvegicus [41] = assay: Liver uptake after 1d was determined in female Fischer rats after [125I]-labeled compound complexed with bovine serum albumin was injected intravenously; assay type: functional; how it was run: as §1
Rattus norvegicus [42] = assay: Uptake in lungs after 5 min was determined in female Fischer rats after [125I]-labeled compound complexed with bovine serum albumin was injected intravenously; assay type: functional; how it was run: as §3
Rattus norvegicus [43] = assay: Liver uptake after 30 min was determined in female Fischer rats after [125I]-labeled compound complexed with bovine serum albumin was injected intravenously; assay type: functional; how it was run: as §1
Rattus norvegicus [44] = assay: Blood uptake after 60 min was determined in female Fischer rats after [125I]-labeled compound complexed with bovine serum albumin was injected intravenously; assay type: functional; how it was run: as §1

Compound: O=C(O)CCCCCCCCCCC[Te]CCC/C=C/I
- Injected dose/g (Rattus norvegicus [1]): 1.46%
- Ratio [2]: 1.1
- Ratio [3]: 1.6
- Injected dose/g (Rattus norvegicus [4]): 1.03%
- Ratio [5]: 1.6
- Ratio [6]: 1.5
- Ratio [7]: 2.5
- Ratio [8]: 1.9
- Ratio [9]: 0.17
- Ratio [10]: 1.2
- Ratio [11]: 1.7
- Injected dose/g (Rattus norvegicus [12]): 1.81%
- Ratio [13]: 1.6
- Ratio [14]: 1.3
- Ratio [15]: 0.39
- Ratio [16]: 8
- Ratio [17]: 1.1
- Ratio [18]: 0.42
- Ratio [19]: 2.6
- Ratio [20]: 1.5
- Injected dose/g (Rattus norvegicus [21]): 1.52%
- Ratio [22]: 0.41
- Injected dose/g (Rattus norvegicus [23]): 0.76%
- Ratio [24]: 0.29
- Ratio [25]: 1.5

Compound: O=C(O)CCC[Te]CCCCCCCCCCC/C=C/I
- Injected dose/g (Rattus norvegicus [26]): 0.19%
- Injected dose/g (Rattus norvegicus [1]): 3.99%
- Injected dose/g (Rattus norvegicus [27]): 0.71%
- Injected dose/g (Rattus norvegicus [28]): 0.92%
- Ratio [2]: 4
- Ratio [3]: 2.7
- Ratio [5]: 3.7
- Ratio [6]: 4.6
- Ratio [7]: 30
- Injected dose/g (Rattus norvegicus [29]): 7.33%
- Ratio [8]: 4.3
- Injected dose/g (Rattus norvegicus [30]): 1.02%
- Injected dose/g (Rattus norvegicus [31]): 1.16%
- Ratio [9]: 0.6
- Injected dose/g (Rattus norvegicus [32]): 3.57%
- Ratio [10]: 18
- Ratio [11]: 3
- Injected dose/g (Rattus norvegicus [33]): 0.18%
- Injected dose/g (Rattus norvegicus [34]): 1.54%
- Injected dose/g (Rattus norvegicus [12]): 4.33%
- Injected dose/g (Rattus norvegicus [35]): 6.56%
- Ratio [13]: 3.7
- Ratio [14]: 3.6
- Ratio [15]: 0.75
- Ratio [16]: 37
- Injected dose/g (Rattus norvegicus [36]): 0.16%
- Injected dose/g (Rattus norvegicus [37]): 6.03%
- Ratio [17]: 3.9
- Ratio [18]: 0.74
- Ratio [19]: 23
- Ratio [20]: 20
- Injected dose/g (Rattus norvegicus [21]): 4.64%
- Injected dose/g (Rattus norvegicus [38]): 3.96%
- Ratio [22]: 0.59
- Injected dose/g (Rattus norvegicus [39]): 0.11%
- Injected dose/g (Rattus norvegicus [40]): 4.76%
- Ratio [24]: 0.84
- Injected dose/g (Rattus norvegicus [41]): 3.64%
- Ratio [25]: 3.9
- Injected dose/g (Rattus norvegicus [42]): 1.47%
- Injected dose/g (Rattus norvegicus [43]): 5.53%
- Injected dose/g (Rattus norvegicus [44]): 0.19%

Compound: O=C(O)CCCCC[Te]CCCCCCCCC/C=C/I
- Injected dose/g (Rattus norvegicus [1]): 3.47%
- Ratio [2]: 3.3
- Ratio [3]: 2.7
- Injected dose/g (Rattus norvegicus [4]): 2.86%
- Ratio [5]: 2.9
- Ratio [6]: 3.1
- Ratio [7]: 13
- Ratio [8]: 3.1
- Ratio [9]: 0.56
- Ratio [10]: 8
- Ratio [11]: 2.9
- Injected dose/g (Rattus norvegicus [12]): 2.96%
- Ratio [13]: 3.1
- Ratio [14]: 2.9
- Ratio [15]: 0.54
- Ratio [16]: 13
- Ratio [17]: 2.8
- Ratio [18]: 0.59
- Ratio [19]: 13
- Ratio [20]: 12
- Injected dose/g (Rattus norvegicus [21]): 2.78%
- Ratio [22]: 0.55
- Injected dose/g (Rattus norvegicus [23]): 2.37%
- Ratio [24]: 0.49
- Ratio [25]: 3.3
